Experimental data published in ChEMBL document CHEMBL2046427, “Nonhematotoxic naphthalene diimide modified by polyamine: synthesis and biological evaluation” (J Med Chem, 2012).
The source made the active and inactive calls. The rule behind the calls is not given here.

Legend:
HepG2 [1] = assay: Cytotoxicity against human HepG2 cells assessed as mitochondrial permeability augmentation after 48 hrs by fluorescence-based high-content screening assay; format: functional, cell-based
Procedure, shortened: (§1)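 HepG2 seeded 5 × 10³/well; after 12 h treated at 1, 5, 10, 15 and 30 μM for 48 h. Multiparameter cytotoxicity kit staining imaged by high-content screening: Hoechst 33342 for nuclear morphology, permeability dye (green nuclei) for membrane integrity, mitochondrial potential dye, and a weak-base dye for lysosomal mass/pH.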

HepG2 [2] = assay: Cytotoxicity against human HepG2 cells assessed as decrease in mitochondrial membrane potential after 48 hrs by fluorescence-based high-content screening assay; format: functional, cell-based; procedure, shortened: as §1
HepG2 [3] = assay: Cytotoxicity against human HepG2 cells after 48 hrs by MTT assay; format: functional, cell-based; settings: HepG2, 48 h
Procedure, shortened: (§2)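 MTT conversion assay at 37 °C, 5% CO₂. […] Inhibition relative to untreated cells as 100%; IC50 by linear regression, mean of three independent experiments.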

HepG2 [4] = assay: Cytotoxicity against human HepG2 cells assessed as cell nuclear shrinkage after 48 hrs by Hoechst 33342-based fluorescence-based high-content screening assay; format: functional; procedure, shortened: as §1
HepG2 [5] = assay: Cytotoxicity against human HepG2 cells assessed as acruement in lysosomal mass/pH after 48 hrs by fluorescence-based high-content screening assay; format: functional, cell-based; procedure, shortened: as §1
MDA-MB-231 = assay: Cytotoxicity against human MDA-MB-231 cells after 48 hrs by MTT assay; format: functional, cell-based; settings: MDA-MB-231, 48 h; procedure, shortened: as §2
K562 = assay: Cytotoxicity against human K562 cells after 48 hrs by MTT assay; format: functional, cell-based; settings: K562, 48 h; procedure, shortened: as §2
Mus musculus [6] = assay: Toxicity in mouse H22 cells bearing Kunming mouse assessed as decrease in white blood cells number at 5 mg/kg, iv administered for 7 days measured on day 8 relative to vehicle treated control; format: organism-based; design: dose 5 mg/kg, route intravenous; settings: in vivo, 168 h
Procedure, shortened: (§3)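 Tumour-bearing mice (10 per group) dosed iv for 7 consecutive days; killed on day 8. Blood and bone marrow collected; platelet, RBC, WBC and bone marrow cell counts determined with a Coulter counter. Mean SD versus saline control; Student's t test or ANOVA with q test.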

Mus musculus [7] = assay: Toxicity in mouse H22 cells bearing Kunming mouse assessed as decrease in platelet number at 5 mg/kg, iv administered for 7 days measured on day 8 relative to vehicle treated control; format: organism-based; design: dose 5 mg/kg, route intravenous; settings: in vivo, 168 h; procedure, shortened: as §3
H22 [8] = assay: Antimetastatic activity against mouse H22 cells xenografted in Kunming mouse assessed as decrease in lung metastases nodus number at 5 mg/kg, iv administered on day 11 post-tumor injection for 7 days measured on day 18 by hematoxylin and eosin staining relative to vehicle treated control; format: functional, organism-based; design: dose 5 mg/kg
Mus musculus [9] = assay: Toxicity in mouse H22 cells bearing Kunming mouse assessed pathological changes in brain at 5 mg/kg, iv administered for 7 days measured on day 8 by hematoxylin and eosin staining relative to vehicle treated control; format: organism-based; design: dose 5 mg/kg, route intravenous; settings: in vivo, 168 h
Procedure, shortened: (§4)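 Tumour-bearing mice dosed iv for 7 consecutive days, killed on day 8; heart, liver, kidney, brain, lung and spleen removed, fixed in 10% formaldehyde 24 h, paraffin-embedded, sectioned and H&E stained for histopathological change versus saline controls.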

Mus musculus [10] = assay: Toxicity in mouse H22 cells bearing Kunming mouse assessed pathological changes in lung at 5 mg/kg, iv administered for 7 days measured on day 8 by hematoxylin and eosin staining relative to vehicle treated control; format: organism-based; design: dose 5 mg/kg, route intravenous; settings: in vivo, 168 h; procedure, shortened: as §4
Mus musculus [11] = assay: Toxicity in mouse H22 cells bearing Kunming mouse assessed as weight loss at 5 mg/kg, iv administered for 7 days measured on day 8 relative to vehicle treated control; format: organism-based; design: dose 5 mg/kg, route intravenous; settings: in vivo, 168 h
Procedure, shortened: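 Body weight monitored in tumour-bearing mice during 7 consecutive days of iv dosing (10 per group), as a sign of dose-limiting toxicity versus saline-treated controls; mice killed on day 8.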

H22 [12] = assay: Antimetastatic activity against mouse H22 cells xenografted in Kunming mouse assessed as decrease in lung metastasis focuses number at 5 mg/kg, iv administered on day 11 post-tumor injection for 7 days measured on day 18 by hematoxylin and eosin staining relative to vehicle treated control; format: functional, organism-based; design: dose 5 mg/kg
H22 [13] = assay: Antimetastatic activity against mouse H22 cells xenografted in Kunming mouse assessed as tumor weight at 5 mg/kg, iv administered on day 11 post-tumor injection for 7 days measured on day 18 (reference value: 0.34 +/- 0.15 g); format: functional
Mus musculus [14] = assay: Toxicity in mouse H22 cells bearing Kunming mouse assessed pathological changes in spleen at 5 mg/kg, iv administered for 7 days measured on day 8 by hematoxylin and eosin staining relative to vehicle treated control; format: organism-based; design: dose 5 mg/kg, route intravenous; settings: in vivo, 168 h; procedure, shortened: as §4
H22 [15] = assay: Antitumor activity against mouse H22 cells xenografted in Kunming mouse assessed as median survival time at 5 […], iv administered 24 hrs post-tumor injection for 7 days relative to vehicle treated control; format: functional
Procedure, shortened: (§5)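 Kunming mice bearing H22 cells; iv (caudal vein) dosing or physiologic saline control started 24 h after inoculation and given for 7 consecutive days. Median survival time recorded per group; activity judged as increase in lifespan versus saline control.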

HCT-116 = assay: Cytotoxicity against human HCT116 cells after 48 hrs by MTT assay; format: functional, cell-based; settings: HCT-116, 48 h; procedure, shortened: as §2
Mus musculus [16] = assay: Toxicity in mouse H22 cells bearing Kunming mouse assessed as change in spleen index number at 5 mg/kg, iv administered for 7 days measured on day 8 relative to vehicle treated control; format: organism-based; design: dose 5 mg/kg, route intravenous; settings: in vivo, 168 h
Procedure, shortened: (§6)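 Tumour-bearing mice (10 per group) dosed iv for 7 consecutive days, killed on day 8; spleen and thymus removed and weighed. Organ index (%) = (organ weight/body weight) × 100, compared with saline-treated controls.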

H22 [17] = assay: Antitumor activity against mouse H22 cells xenografted in Kunming mouse assessed as tumor growth inhibition at 5 mg/kg, iv administered on day 8 post-tumor injection for 7 days measured on day 16 relative to vehicle treated control; format: functional; settings: read-out: GI
Procedure, shortened: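 Male Kunming mice, 5 weeks, 18−22 g, injected sc with 2 × 10⁶ H22 cells. From day 8, randomized groups got caudal vein injection (0.2 or 5 mg/kg, or physiologic saline) for 7 consecutive days. On day 16 tumours excised and weighed; inhibitory rate (%) = [(A − B)/A] × 100 using mean tumour weights of control (A) and treated (B). Tumours formalin-fixed, H&E-stained.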

H22 [18] = assay: Antitumor activity against mouse H22 cells xenografted in Kunming mouse assessed as median survival time at 5 […], iv administered 24 hrs post-tumor injection for 7 days (reference value: 12.7 +/- 2.5 days); format: functional; procedure, shortened: as §5
Mus musculus [19] = assay: Toxicity in mouse H22 cells bearing Kunming mouse assessed pathological changes in kidney at 5 mg/kg, iv administered for 7 days measured on day 8 by hematoxylin and eosin staining relative to vehicle treated control; format: organism-based; design: dose 5 mg/kg, route intravenous; settings: in vivo, 168 h; procedure, shortened: as §4
Mus musculus [20] = assay: Toxicity in mouse H22 cells bearing Kunming mouse assessed pathological changes in heart at 5 mg/kg, iv administered for 7 days measured on day 8 by hematoxylin and eosin staining relative to vehicle treated control; format: organism-based; design: dose 5 mg/kg, route intravenous; settings: in vivo, 168 h; procedure, shortened: as §4
Mus musculus [21] = assay: Toxicity in mouse H22 cells bearing Kunming mouse assessed as change in thymus index number at 5 mg/kg, iv administered for 7 days measured on day 8 relative to vehicle treated control; format: organism-based; design: dose 5 mg/kg, route intravenous; settings: in vivo, 168 h; procedure, shortened: as §6
H22 [22] = assay: Antitumor activity against mouse H22 cells xenografted in Kunming mouse assessed as decrease in cell survival at 5 mg/kg, iv administered on day 8 post-tumor injection for 7 days measured on day 16 relative to vehicle treated control; format: functional, organism-based; design: dose 5 mg/kg
Mus musculus [23] = assay: Toxicity in mouse H22 cells bearing Kunming mouse assessed pathological changes in liver at 5 mg/kg, iv administered for 7 days measured on day 8 by hematoxylin and eosin staining relative to vehicle treated control; format: organism-based; design: dose 5 mg/kg, route intravenous; settings: in vivo, 168 h; procedure, shortened: as §4
Mus musculus [24] = assay: Hematotoxicity in mouse H22 cells bearing Kunming mouse assessed as decrease in bone marrow cell numbers at 5 mg/kg, iv administered for 7 days measured on day 8 relative to vehicle treated control; format: organism-based; design: dose 5 mg/kg, route intravenous; settings: in vivo, 168 h; procedure, shortened: as §3
Mus musculus [25] = assay: Toxicity in mouse H22 cells bearing Kunming mouse assessed as decrease in red blood cells number at 5 mg/kg, iv administered for 7 days measured on day 8 relative to vehicle treated control; format: organism-based; design: dose 5 mg/kg, route intravenous; settings: in vivo, 168 h; procedure, shortened: as §3

## CN(C)CCN1C(=O)c2cccc3c(-c4ccccc4)ccc(c23)C1=O
HepG2 [1]
  Activity: Dose-dependent effect
HepG2 [2]
  Activity: Dose-dependent effect
HepG2 [3]
  IC50: 37 µM
HepG2 [4]
  Activity: Dose-dependent effect
HepG2 [5]
  Activity: Dose-dependent effect
MDA-MB-231
  IC50: 39.2 µM
K562
  IC50: > 50 µM

## NCCCNCCCCNCCCN1C(=O)c2ccc(-c3ccc4c(c3)C(=O)N(CCCNCCCCNCCCN)C4=O)cc2C1=O
HepG2 [3]
  IC50: > 50 µM
MDA-MB-231
  IC50: > 50 µM

## CN(C)CCN1C(=O)c2cccc3cc(N)cc(c23)C1=O [AMONAFIDE]
Mus musculus [6]
  Activity: Toxic
Mus musculus [7]
  Activity: Toxic
H22 [8]
  Activity: Active
Mus musculus [9]
  Activity: Non-toxic
Mus musculus [10]
  Activity: Non-toxic
Mus musculus [11]
  Activity: Toxic
H22 [12]
  Activity: Active
H22 [13]
  Activity: 0.29 g
Mus musculus [14]
  Activity: Non-toxic
H22 [15]
  Ratio: 1.5
HCT-116
  IC50: 32 µM
HepG2 [1]
  Activity: Dose-dependent effect
Mus musculus [16]
  Activity: Toxic
HepG2 [2]
  Activity: Dose-dependent effect
H22 [17]
  inhibition in vivo at 5 mg/kg: 44.7%
H22 [18]
  MST: 18.9 days
HepG2 [3]
  IC50: 36 µM
HepG2 [4]
  Activity: Dose-dependent effect
HepG2 [5]
  Activity: Dose-dependent effect
MDA-MB-231
  IC50: 42 µM
Mus musculus [19]
  Activity: Non-toxic
Mus musculus [20]
  Activity: Non-toxic
K562
  IC50: 31.7 µM
Mus musculus [21]
  Activity: Toxic
H22 [22]
  Activity: Active
Mus musculus [23]
  Activity: Non-toxic
Mus musculus [24]
  Activity: Toxic
Mus musculus [25]
  Activity: Toxic

## NCCCNCCCCN1C(=O)c2ccc3c4c(ccc(c24)C1=O)C(=O)N(CCCCNCCCN)C3=O
HepG2 [3]
  IC50: 33.3 µM
MDA-MB-231
  IC50: 20.2 µM
K562
  IC50: 21.2 µM

## NCCCCNCCCCN1C(=O)c2ccc3c4c(ccc(c24)C1=O)C(=O)N(CCCCNCCCCN)C3=O
HepG2 [3]
  IC50: 43.8 µM
MDA-MB-231
  IC50: 27.6 µM
K562
  IC50: 41 µM

## NCCCNCCCCNCCCN1C(=O)c2cccc3c(-c4ccccc4)ccc(c23)C1=O
HepG2 [3]
  IC50: 15.8 µM
MDA-MB-231
  IC50: 14.5 µM
K562
  IC50: 14.2 µM

## NCCCNCCCN1C(=O)c2ccc3c4c(ccc(c24)C1=O)C(=O)N(CCCNCCCN)C3=O
HCT-116
  IC50: 5.02 µM
HepG2 [3]
  IC50: 2.83 µM
MDA-MB-231
  IC50: 2.95 µM
K562
  IC50: 1.01 µM
